How the values were obtained:
MOLM13 cells [1] = assay: RNA-seq with differential expression, KEGG enrichment and GSEA in MOLM13 cells; assay type: cell-based, human; details: 200 nM, 24 h, fold change ≥2 and adjusted p-value ≤0.05
MOLM13 cells [2] = assay: Cell viability / antiproliferation assay in MOLM13 cells; assay type: cell-based, human; details: 72-h viability, CRBN WT and CRBN-null HEK293T and MOLM13 cells, 10 μM and 1 μM
Method in brief: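 Screening ran as a 72-h viability assay in CRBN wild-type and CRBN-null (knockout) HEK293T and MOLM13 cells. Lenalidomide and CC-885 served as controls. MOLM13 CRBN WT and KO cells were tested in biological triplicates, and the assay was repeated in three separate experiments.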

Row | Compound | number of differentially expressed genes (DEGs) (MOLM13 cells [1]) | activity in CRBN-dependent proliferation screen (MOLM13 cells [2])
1 | CN1CCc2[nH]c(-c3ccnc(NC(=O)[C@@H](CC(F)F)c4ccc(F)cc4)c3)c(Nc3ccccc3)c2C1=O [BAY-204] | 5,020 genes | –
2 | Cc1ccc(NC(=O)NCc2ccc3c(c2)CN(C2CCC(=O)NC2=O)C3=O)cc1Cl (stereo not drawn) [CC-885] | – | nonselective profile
3 | Nc1cccc2c1CN(C1CCC(=O)NC1=O)C2=O (stereo not drawn) [lenalidomide] | – | minimal activity
